Reference: ChEMBL document CHEMBL3407460, “Synthesis of novel thiazole-based 8,9-dihydro-7H-pyrimido[4,5-b][1,4]diazepines as potential antitumor and antifungal agents” (2015)
Converted amounts (≈) assume the structure as drawn. Values belong to the compound of their own block, whether it stands above or below them.

Legend:
Format in all cases: functional
[1] = system: Candida albicans; test: Antifungal activity against Candida albicans ATCC 10231 assessed as growth inhibition at 250 ug/ml after 48 hrs by broth microdilution method; settings: ATCC 10231, 48 h
How it was run: (§1)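 CLSI M27-A3 broth microdilution in RPMI-1640. Compound stocks were made in DMSO (final at most 1%) and tested at final levels of 250 to 0.98. Inoculum was 1–5 × 10^3 CFU/mL, incubated 48 h at 30 °C in a moist, dark chamber. Growth and sterility control wells were included.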

[2] = system: Candida albicans; test: Antifungal activity against Candida albicans ATCC 10231 assessed as growth inhibition at 125 ug/ml after 48 hrs by broth microdilution method; settings: ATCC 10231, 48 h; how it was run: as §1
[3] = system: Candida albicans; test: Antifungal activity against Candida albicans ATCC 10231 assessed as growth inhibition at 62.5 ug/ml after 48 hrs by broth microdilution method; settings: ATCC 10231, 48 h; how it was run: as §1
[4] = system: Candida albicans; test: Antifungal activity against Candida albicans ATCC 10231 assessed as growth inhibition at 31.25 ug/ml after 48 hrs by broth microdilution method; settings: ATCC 10231, 48 h; how it was run: as §1
[5] = system: Candida albicans; test: Antifungal activity against Candida albicans ATCC 10231 assessed as growth inhibition at 15.62 ug/ml after 48 hrs by broth microdilution method; settings: ATCC 10231, 48 h; how it was run: as §1
[6] = system: Candida albicans; test: Antifungal activity against Candida albicans ATCC 10231 assessed as growth inhibition at 7.81 ug/ml after 48 hrs by broth microdilution method; settings: ATCC 10231, 48 h; how it was run: as §1
[7] = system: Candida albicans; test: Antifungal activity against Candida albicans ATCC 10231 assessed as growth inhibition at 3.9 ug/ml after 48 hrs by broth microdilution method; settings: ATCC 10231, 48 h; how it was run: as §1
[8] = system: Cryptococcus neoformans; test: Antifungal activity against Cryptococcus neoformans ATCC 32264 assessed as growth inhibition at 250 ug/ml after 48 hrs by broth microdilution method; settings: ATCC 32264, 48 h; how it was run: as §1
[9] = system: Cryptococcus neoformans; test: Antifungal activity against Cryptococcus neoformans ATCC 32264 assessed as growth inhibition at 125 ug/ml after 48 hrs by broth microdilution method; settings: ATCC 32264, 48 h; how it was run: as §1
[10] = system: Cryptococcus neoformans; test: Antifungal activity against Cryptococcus neoformans ATCC 32264 assessed as growth inhibition at 62.5 ug/ml after 48 hrs by broth microdilution method; settings: ATCC 32264, 48 h; how it was run: as §1
[11] = system: Cryptococcus neoformans; test: Antifungal activity against Cryptococcus neoformans ATCC 32264 assessed as growth inhibition at 31.25 ug/ml after 48 hrs by broth microdilution method; settings: ATCC 32264, 48 h; how it was run: as §1
[12] = system: Cryptococcus neoformans; test: Antifungal activity against Cryptococcus neoformans ATCC 32264 assessed as growth inhibition at 15.62 ug/ml after 48 hrs by broth microdilution method; settings: ATCC 32264, 48 h; how it was run: as §1
[13] = system: Cryptococcus neoformans; test: Antifungal activity against Cryptococcus neoformans ATCC 32264 assessed as growth inhibition at 7.81 ug/ml after 48 hrs by broth microdilution method; settings: ATCC 32264, 48 h; how it was run: as §1
[14] = system: Cryptococcus neoformans; test: Antifungal activity against Cryptococcus neoformans ATCC 32264 assessed as growth inhibition at 3.9 ug/ml after 48 hrs by broth microdilution method; settings: ATCC 32264, 48 h; how it was run: as §1
[15] = system: Cryptococcus neoformans; test: Antifungal activity against Cryptococcus neoformans ATCC 32264 after 48 hrs by broth microdilution method; settings: ATCC 32264, 48 h
[16] = system: Cryptococcus neoformans; test: Antifungal activity against Cryptococcus neoformans IM 983040 clinical isolate after 48 hrs by broth microdilution method; settings: IM 983040, 48 h
How it was run: (§2)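 Clinical isolates from the Malbrán Institute were grown on Sabouraud-chloramphenicol agar for 48 h at 30 °C, kept on Sabouraud-dextrose agar and subcultured every 15 days. M27-A3 RPMI-1640 microdilution used 1–5 × 10^3 CFU/mL, 48 h at 30 °C, OD405 read, triplicate. Endpoints MIC100, MIC80 and MIC50 were taken from % inhibition dose-response curves.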

[17] = system: Cryptococcus neoformans; test: Antifungal activity against Cryptococcus neoformans IM 972724 clinical isolate after 48 hrs by broth microdilution method; settings: IM 972724, 48 h; how it was run: as §2
[18] = system: Cryptococcus neoformans; test: Antifungal activity against Cryptococcus neoformans IM 042074 clinical isolate after 48 hrs by broth microdilution method; settings: IM 042074, 48 h; how it was run: as §2
[19] = system: Cryptococcus neoformans; test: Antifungal activity against Cryptococcus neoformans IM 983036 clinical isolate after 48 hrs by broth microdilution method; settings: IM 983036, 48 h; how it was run: as §2
[20] = system: Cryptococcus neoformans; test: Antifungal activity against Cryptococcus neoformans IM 00319 clinical isolate after 48 hrs by broth microdilution method; settings: IM 00319, 48 h
How it was run: (§3)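 Clinical isolates from the Malbrán Institute were grown on Sabouraud-chloramphenicol agar for 48 h at 30 °C, kept on Sabouraud-dextrose agar and subcultured every 15 days. Endpoints MIC100, MIC80 and MIC50 were taken from % inhibition dose-response curves.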

[21] = system: Cryptococcus neoformans; test: Antifungal activity against Cryptococcus neoformans IM 972751 clinical isolate after 48 hrs by broth microdilution method; settings: IM 972751, 48 h; how it was run: as §2
[22] = system: Cryptococcus neoformans; test: Antifungal activity against Cryptococcus neoformans IM 031631 clinical isolate after 48 hrs by broth microdilution method; settings: IM 031631, 48 h; how it was run: as §2
[23] = system: Cryptococcus neoformans; test: Antifungal activity against Cryptococcus neoformans IM 031706 clinical isolate after 48 hrs by broth microdilution method; settings: IM 031706, 48 h; how it was run: as §3
[24] = system: Cryptococcus neoformans; test: Antifungal activity against Cryptococcus neoformans IM 961951 clinical isolate after 48 hrs by broth microdilution method; settings: IM 961951, 48 h; how it was run: as §2
[25] = system: Cryptococcus neoformans; test: Antifungal activity against Cryptococcus neoformans IM 052470 clinical isolate after 48 hrs by broth microdilution method; settings: IM 052470, 48 h; how it was run: as §3

Structure (SMILES): COc1ccc(C2=Nc3c(N)nc(N)nc3NC(c3sc(Cl)nc3Cl)C2)cc1 (configuration not stated)
- inhibition at 250 µg/mL [1]: 62.6%
- inhibition at 125 µg/mL [2]: 54.6%
- inhibition at 62.5 µg/mL [3]: 23.2%
- inhibition at 31.25 µg/mL [4]: 21.2%
- inhibition at 15.62 µg/mL [5]: 15.7%
- inhibition at 7.81 µg/mL [6]: 12.4%
- inhibition at 3.9 µg/mL [7]: 10.4%
- inhibition at 250 µg/mL [8]: 77.1%
- inhibition at 125 µg/mL [9]: 46.9%
- inhibition at 62.5 µg/mL [10]: 23.1%
- inhibition at 31.25 µg/mL [11]: 13.2%
- inhibition at 15.62 µg/mL [12]: 7.79%
- inhibition at 7.81 µg/mL [13]: 6.04%
- inhibition at 3.9 µg/mL [14]: 0%

- MIC50 [15]: 15.6 µg/mL (≈ 38.4 µM)
- MIC80 [15]: 31.2 µg/mL (≈ 76.8 µM)
- MIC ([15]; read-out: MIC100): 31.2 µg/mL (≈ 76.8 µM)
- MIC50 [16]: 7.8 µg/mL (≈ 19.2 µM)
- MIC80 [16]: 31.2 µg/mL (≈ 76.8 µM)
- MIC ([16]; read-out: MIC100): 31.2 µg/mL (≈ 76.8 µM)
- MIC50 [17]: 15.6 µg/mL (≈ 38.4 µM)
- MIC80 [17]: 31.2 µg/mL (≈ 76.8 µM)
- MIC ([17]; read-out: MIC100): 31.2 µg/mL (≈ 76.8 µM)
- MIC50 [18]: 15.6 µg/mL (≈ 38.4 µM)
- MIC80 [18]: 31.2 µg/mL (≈ 76.8 µM)
- MIC ([18]; read-out: MIC100): 31.2 µg/mL (≈ 76.8 µM)
- MIC50 [19]: 15.6 µg/mL (≈ 38.4 µM)
- MIC80 [19]: 31.2 µg/mL (≈ 76.8 µM)
- MIC ([19]; read-out: MIC100): 31.2 µg/mL (≈ 76.8 µM)
- MIC50 [20]: 31.2 µg/mL (≈ 76.8 µM)
- MIC80 [20]: 31.2 µg/mL (≈ 76.8 µM)
- MIC ([20]; read-out: MIC100): 62.5 µg/mL (≈ 154 µM)
- MIC50 [21]: 31.2 µg/mL (≈ 76.8 µM)
- MIC80 [21]: 31.2 µg/mL (≈ 76.8 µM)
- MIC ([21]; read-out: MIC100): 62.5 µg/mL (≈ 154 µM)
- MIC50 [22]: 31.2 µg/mL (≈ 76.8 µM)
- MIC80 [22]: 31.2 µg/mL (≈ 76.8 µM)
- MIC ([22]; read-out: MIC100): 62.5 µg/mL (≈ 154 µM)
- MIC50 [23]: 31.2 µg/mL (≈ 76.8 µM)
- MIC80 [23]: 31.2 µg/mL (≈ 76.8 µM)
- MIC ([23]; read-out: MIC100): 62.5 µg/mL (≈ 154 µM)
- MIC50 [24]: 15.6 µg/mL (≈ 38.4 µM)
- MIC80 [24]: 31.2 µg/mL (≈ 76.8 µM)
- MIC ([24]; read-out: MIC100): 31.2 µg/mL (≈ 76.8 µM)
- MIC50 [25]: 7.8 µg/mL (≈ 19.2 µM)
- MIC80 [25]: 31.2 µg/mL (≈ 76.8 µM)
- MIC ([25]; read-out: MIC100): 62.5 µg/mL (≈ 154 µM)
Structure (SMILES): Nc1nc(N)c2c(n1)NC(c1sc(Cl)nc1Cl)CC(c1ccccc1)=N2 (configuration not stated)
- inhibition at 250 µg/mL [1]: 100%
- inhibition at 125 µg/mL [2]: 100%
- inhibition at 62.5 µg/mL [3]: 100%
- inhibition at 31.25 µg/mL [4]: 100%
- inhibition at 15.62 µg/mL [5]: 62%
- inhibition at 7.81 µg/mL [6]: 21.5%
- inhibition at 3.9 µg/mL [7]: 4.92%
- inhibition at 250 µg/mL [8]: 100%
- inhibition at 125 µg/mL [9]: 74.3%
- inhibition at 62.5 µg/mL [10]: 21.8%
- inhibition at 31.25 µg/mL [11]: 7%
- inhibition at 15.62 µg/mL [12]: 2.53%
- inhibition at 7.81 µg/mL [13]: 0%
- inhibition at 3.9 µg/mL [14]: 0%
- MFC [15]: 31.2 µg/mL (≈ 76.8 µM)
- MFC [16]: 62.5 µg/mL (≈ 154 µM)
- MFC [17]: 31.2 µg/mL (≈ 76.8 µM)
- MFC [18]: 62.5 µg/mL (≈ 154 µM)
- MFC [19]: 31.2 µg/mL (≈ 76.8 µM)
- MFC [20]: 62.5 µg/mL (≈ 154 µM)
- MFC [21]: 62.5 µg/mL (≈ 154 µM)
- MFC [22]: 62.5 µg/mL (≈ 154 µM)
- MFC [23]: 62.5 µg/mL (≈ 154 µM)
- MFC [24]: 31.2 µg/mL (≈ 76.8 µM)
- MFC [25]: 62.5 µg/mL (≈ 154 µM)
